Source: PubChem
The list is not random: actives were taken first. Their share in the collection is about 2.9%.
Runt-CBFb FRET – Runt domain-CBFb interaction inhibition; Q01196+Q13951; Cerulean-Runt/Venus-CBFb FRET ratio 530/480, 1 h; inhibition, % at 20 µM; 0.46% of 220,000 active; AID 1496;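 active means inhibition over about 50% at 20 µM in the single-dose screen, limit read from the data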;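 further: 0% = DMSO wells and 100% = excess unlabeled CBFb competitor control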
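Buffer or medium: Tris pH 7.5 buffer with BSA. Assay system: Cerulean-labeled Runt domain protein. Amount: each fluorescent fusion protein 100 nM. Read-out basis: loss of energy transfer signal. Incubation: 1 h compound exposure, room temperature. Probe or stimulus: Venus-CBFb binding partner, 100 nM. Detection: FRET, excitation 422 nm, emission at 530 and 480 nm.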
RanGTP-Impb inh – disruptors of Ran-importin-beta complex formation – biochemical, FRET, CFP-Ran, YFP-importin-beta, homogeneous, primary screen. cell-free CFP-Ran/YFP-importin-beta FRET ratio. inhibition, % (no concentration beside the values). 1.1% of 300,000 active. AID 2216;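 active means more than half of the replicate wells show a fall in the fluorescence ratio signal beyond about 16%, limit read from the data, passing the limit was not always enough; inconclusive means exactly half of the replicate wells pass the set limit; inactive means fewer than half of replicates pass the limit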;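 further: 0% = DMSO wells and 100% = Ran loaded with GDP instead of GTP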
RBBP9 inhibitor – human RBBP9 hydrolase inhibition. O75884. recombinant RBBP9, FP-Rh probe fluorescence polarization. inhibition, % at 7.94 µM. 0.2% of 220,000 active. AID 1515;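 active means inhibition above the campaign mean of all tested compounds plus 3 SD, cut at about 14% in these data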;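 further: plate controls were DMSO wells with RBBP9 for no effect and wells lacking RBBP9 protein for full effect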
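Material: RBBP9 protein. Amount: RBBP9 at 2.5 µM in dispensed solution, before mixing. Schedule: 30 min then 45 min, 25 °C. Medium: Tris buffer pH 8.0, NaCl, Pluronic. Measured by: fluorescence polarization. Measure: percent inhibition from mP, scaled between DMSO and no-protein wells. Replication: one well per compound.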
M18AAP inhibitor – PfM18AAP enzyme inhibition; recombinant PfM18AAP, H-Glu-NHMec fluorogenic cleavage; inhibition, % at 7.35 µM; 1.2% of 290,000 active; AID 1822;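 active means inhibition above the campaign mean inhibition over all tested compounds plus 3 SD, cut at about 28% in these data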;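 further: 0% = plate median of test compound wells and 100% = 2 mM ZnCl2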
Hck-Nef inh – human Hck-Nef kinase inhibition | 0.68% of 220,000 active | AID 463187 | Recombinant Hck-YEEI plus Nef, Z-Lyte FRET kinase assay | P08631 | inhibition, % at 20 µM;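 active means Hck-Nef kinase inhibition above about 50%, limit read from the data; inactive means inhibition below that limit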;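 further: 0% = DMSO with Hck plus Nef and 100% = Hck alone without Nef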
Target sequence (P08631 whole entry, looked up): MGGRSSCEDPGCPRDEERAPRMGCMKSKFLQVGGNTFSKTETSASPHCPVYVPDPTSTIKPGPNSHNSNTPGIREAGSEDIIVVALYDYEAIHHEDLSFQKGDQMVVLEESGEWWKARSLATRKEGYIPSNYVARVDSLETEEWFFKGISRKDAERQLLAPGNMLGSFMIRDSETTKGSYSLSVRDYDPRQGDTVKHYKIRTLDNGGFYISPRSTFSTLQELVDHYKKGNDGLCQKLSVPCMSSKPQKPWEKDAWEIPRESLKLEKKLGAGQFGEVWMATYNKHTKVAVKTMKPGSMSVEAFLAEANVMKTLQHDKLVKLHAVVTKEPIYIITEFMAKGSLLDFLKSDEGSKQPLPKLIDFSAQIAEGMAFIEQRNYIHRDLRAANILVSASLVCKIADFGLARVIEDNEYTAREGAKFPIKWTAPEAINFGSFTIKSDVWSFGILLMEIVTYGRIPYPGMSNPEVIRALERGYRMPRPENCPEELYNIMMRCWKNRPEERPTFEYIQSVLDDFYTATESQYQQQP
Runt-SMMHC FRET – blocks binding of human RUNX1 Runt domain to CBFb-SMMHC; Cerulean-Runt/Venus-CBFb-SMMHC FRET ratio 530/480, 1 h; inhibition, % at 20 µM; 0.74% of 220,000 active; AID 1434;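 active means mean inhibition across duplicate retests at 20 µM reaching about 50%, limit read from the data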;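 further: 0% = DMSO wells and 100% = wells with excess untagged CBFb-SMMHC; inhibitors lower the FRET ratio by blocking Runt binding to CBFb-SMMHC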
* marks the source's active call; other numbers are inactive results; ? = inconclusive; nt = no result given.

SMILES	Runt-CBFb FRET	RanGTP-Impb inh	RBBP9 inhibitor	M18AAP inhibitor	Hck-Nef inh	Runt-SMMHC FRET
Cc1c(N=NC2=C(O)CCCC2=O)c(=O)n(-c2ccccc2)n1C	7	-2	-6	32*	25	-12
CNC(=O)c1cc2c(s1)CCCCCC2	0	0	-6	6	-4	1
Cc1ccc[n+](-c2nc3ccccc3nc2C(=C=[N-])C#N)c1	-16	-3	-18	12	3	-2
COc1ccc(-c2nc3cccc(C)n3c2NCC2CCCO2)cc1O (stereo unspecified)	0	5	-10	10	17	1
COC(=O)C1CCN(S(=O)(=O)c2cc3c4c(c2)CCN4C(=O)CC3)CC1	nt	2	nt	nt	nt	nt
Cc1cccn2c(=O)c(/C=C(\C#N)C(=O)NCc3ccco3)c(N3CCCC(C)C3)nc12 (stereo unspecified)	98*	3	-5	-8	3	nt
COc1ccc(N2CSC3=C(C#N)C(c4cccs4)CC(=O)N3C2)cc1 (stereo unspecified)	28	0	-5	43*	-2	16
O=C(NNC(=O)c1ccc2c(c1)OCO2)NC1CCCCC1	-1	2	-7	30*	-2	-6
Cc1ccc(C)c(NC(=O)CSc2nnc(-c3cc(C)[nH]n3)n2N)c1	nt	5	nt	12	nt	nt
Nc1c(/C=C2\C=Nc3ccccc32)c(=O)nc2sc(CC(=O)N3CCOCC3)nn12	nt	20*	nt	9	nt	nt
COc1ccc2[nH]c3c(C)c4ccncc4c(C)c3c2c1	11	45*	6	3	-4	22
O=C(O)CCCCCCCCc1cn(CCc2c[nH]c3ccccc23)nn1	nt	-1	nt	-16	nt	nt
O=C(NNc1ncnc2sccc12)c1ccc(Cl)cc1	0	3	-5	28*	26	1
COC(=O)c1c(NC(=O)C(C)(C)C)sc2c1CCN(Cc1ccccc1)C2	nt	32*	nt	0	nt	nt
COc1ccc(CNC(=O)CCCn2nc(C)c3c(C)n(-c4ccccc4)nc3c2=O)cc1	nt	2	nt	-2	nt	nt
S=C(NNc1ccnc2cc(Cl)ccc12)Nc1ccc(Cl)cc1Cl	20	-3	2	13	26	-21
CCOc1ccc2nc(NCCCNS(=O)(=O)c3ccc(C)cc3)c(C#N)cc2c1	6	129*	-2	-1	-8	102*
CC(C)Cn1c(N)c(C(=O)NCCN2CCOCC2)c2nc3ccccc3nc21	9	94*	3	6	43	95*
COc1ccc(CSc2nc(C)cc(C)c2S(C)(=O)=O)cc1	-1	3	-4	29*	8	1
CCCCCC#CCC#CCC#CCC#CCCCC(=O)O	14	0	-10	-2	76*	8
O=C(NCC1CCCO1)c1ccc(Cl)c(S(=O)(=O)N2CCCCC2)c1 (stereo unspecified)	nt	-1	nt	-1	nt	nt
CC(C)(C)OC(=O)N1CC=C2C(C#N)=C(N)C(C#N)(C#N)[C@H](c3cccnc3)[C@H]2C1	16	18*	1	4	-2	29
COC(=O)c1cc(OC)c(OC)cc1NC(=O)c1cccc(OC)c1OC	0	6	1	-7	18	3
COc1ccc(OCC(=O)Nc2nc3ccccc3[nH]2)cc1	1	?	2	-4	-1	1
O=C1/C(=C/N(C(=O)c2ccco2)c2ccc(Br)cc2)Sc2ccccc21	20	25*	-8	7	2	67
O=c1c2ccccc2oc2cc(C#CC3(O)CCCCC3)ccc12	nt	-3	nt	nt	nt	nt
CCOCCCn1c(=NC(=O)c2ccc(OC)c(OC)c2)c(C#N)cc2c(=O)n3cccc(C)c3nc21	106*	86*	-8	-1	13	143*
CCCCN(CCCC)c1nc2ccccc2nc1NS(=O)(=O)c1ccc(NC(C)=O)cc1	20	3	10	5	4	70*
O=C(CSc1ncn[nH]1)Nc1ccc(S(=O)(=O)Nc2ncccn2)cc1	2	5	-3	30*	5	3
